Screens: PubChem BioAssay, several laboratories
STAT3 act = STAT3 signaling activation; U3A cells, IL-6 STAT3-luciferase reporter, luminescence; 100% = signal with IL-6 EC80 alone; activation (% of control), % at 5.6 µM; 190,000 compounds, 0.91% hits;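 active = activation above the screen-wide mean of compound activation plus 3 SD, cut at about 130% in these data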;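 note: 0% = background luminescence of wells with medium and substrate only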
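Assay system – human STAT1-deficient U3A cells with stable STAT3-luciferase reporter · Also added – IL-6 (33 ng/mL) · Schedule – compound 1 h, then IL-6 6 h at 37 °C · Technique – reporter luminescence signal · Evaluation – % activation versus median of IL-6-stimulated wells · Benchmarks – IL-6-only wells as 100% reference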
APP 5'UTR act = APP 5'UTR luciferase reporter activation; SH-SY5Y APP 5'UTR luciferase reporter, luminescence; zero percent = DMSO vehicle wells; 190,000 compounds, 1% hits; activation, % at 2 µM;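 active = activation above a set limit, based on mean plus 3 SD of controls, cut at about 140% in these data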
STAT3 blocker = inhibitors of IL-6 induced STAT3 signaling; 190,000 compounds, 0.89% hits; AID 862; U3A cells, IL-6 STAT3-luciferase reporter, luminescence; host cell line lacks STAT1; inhibition, % at 5.5 µM;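 active = inhibition above the mean inhibition across all screened compounds plus 3 SD, cut at about 44% in these data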;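 note: 0% = DMSO only wells and 100% = 100 µM nifuroxazide control wells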
STAT1 act = activators of IFN-gamma induced STAT1 signaling. NIH 3T3 STAT1-luciferase reporter, luminescence; 100% = IFN-gamma alone, no compound. activation (% of control), % at 5.5 µM. 200,000 compounds, 2.6% hits. AID 932;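 active = activation above the screen-wide mean activation plus 3 SD, cut at about 130% in these data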;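 note: raw ratio to IFN-gamma control signal so 100% means no change and 0% no light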
STAT1 blocker = STAT1 signaling inhibition | NIH 3T3 STAT1-luciferase reporter, IFN-gamma, luminescence | inhibition, % at 5.5 µM | 200,000 compounds, 0.35% hits | AID 920;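 active = inhibition above a set limit, the mean inhibition across all tested compounds plus 3 SD, cut at about 34% in these data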;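 note: 0% = IFN-gamma with DMSO and 100% = IFN-gamma with 300 µM nifuroxazide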
NF-kB neuron act = NF-kB expression increase, human neuronal cells; AID 1239; fold change at 12.5 µM; NF-kB reporter expression; stronger effect = higher value; 190,000 compounds, 1.6% hits; in the data active = fold change above about 3.3
Active calls of the source: *; . = no result shown. Only some compounds are listed: those with a hit (about 5.1% of all), similar ones and a draw of the others.

SMILES	STAT3 act	APP 5'UTR act	STAT3 blocker	STAT1 act	STAT1 blocker	NF-kB neuron act
CCn1cc(/C=N\NC(=O)C2(C)CC2(Cl)Cl)c(C)n1 (stereo not given)	105.6	44.9	-8.5	106.1	-6.3	1.14
COc1cc(/C=C2/NC(=O)N(Cc3ccccc3F)C2=O)cc(OC)c1O	98.9	-0.6	5.6	108.8	-11.5	0.8
O=C(COC(=O)c1cc(-c2cccs2)nn1-c1ccccc1)Nc1ccc(Cl)c([N+](=O)[O-])c1	95.7	-4.5	7.4	91.8	9.2	1.04
Cc1cccc(NC(=O)/C=C/c2ccc(Cl)cc2)n1	70.6	182.0*	35.5	138.6*	-44.0	1.21
Cc1ccc(C)c2nc3sc(C(=O)N4CCOCC4)c(N)c3cc12	103.1	64.0	-1.3	143.5*	-49.0	1.87
Cc1ccc(OCC(=O)O/N=C(\N)c2cccnc2)cc1	95.3	38.8	12.8	116.8	-18.4	1.55
O=C(Nc1ccc(-c2nc3cc(Cl)ccc3o2)cc1)C1CCCO1 (stereo not given)	87.3	74.2	14.3	149.5*	-53.6	2.33
CN(C)/N=C/c1ccc(OS(=O)(=O)c2ccccc2)cc1	103.7	89.2	0.3	139.9*	-45.2	4.78*
CCOc1cc(S(=O)(=O)NCc2cccs2)ccc1Cl	97.8	-1.8	6.9	96.5	3.8	1.19
Cc1cccc(/C=N/Nc2nncc3ccccc23)c1	32.1	207.9*	83.9*	51.2	52.0*	1.08
O=C(OCC(=O)c1ccc[nH]1)c1ccccc1	103.8	1.8	-3.3	137.9*	-42.1	1.66
Cc1c(/C(O)=C2/C(=O)C(=O)N(Cc3cccnc3)C2c2ccccn2)cnn1-c1ccccc1 (stereo not given)	50.2	17.4	63.7*	48.9	54.6*	1.04
CCC12CN3CC(CC)(CN(C1)C3c1ccc([N+](=O)[O-])o1)C2=O (stereo not given)	105.3	1.9	-3.8	98.0	0.2	1.12
Cc1nc(C)c(-c2csc(Nc3ccc(F)cc3)n2)s1	106.3	74.9	5.3	142.3*	-47.3	1.17
CC(NC(=O)c1ccc2c(c1)OCCO2)c1ccc(S(N)(=O)=O)cc1 (stereo not given)	95.4	0.7	7.8	95.5	4.7	1.1
O=C(Nc1ccccc1)C1=C[C@H](c2ccc3c(c2)OCO3)C[C@H](OCCCCO)O1	.	13.8	.	120.7	-20.5	1.25
O=C(COc1ccc(Cl)cc1)NCc1cn2cc(Cl)ccc2n1	98.4	-15.7	3.3	101.0	-2.1	1.22
CN(C)CCCOC(=O)COc1ccc(C(C)(C)C)cc1	100.0	-1.9	2.7	93.4	7.4	1.14
Cc1ccc2nc3sc(C(=O)Nc4c(C)[nH]c(=O)[nH]c4=O)c(N)c3cc2c1	95.4	16.0	4.8	93.6	7.1	0.73
CN1CCc2c(sc3c2C(=O)NC(c2ccccc2)N3)C1 (stereo not given)	100.4	-2.7	8.0	106.2	-6.8	0.8
CNC(=O)c1ccc(=O)n(Cc2cccc(C(F)(F)F)c2)c1	100.9	1.2	1.3	103.1	-4.0	1.14
Cn1c2ccccc2c(=O)c2c(=O)n(C3CCCCC3)c(-c3ccco3)nc21	96.8	20.3	6.7	103.3	-3.7	0.99
CCOc1ccc(C(=O)/C=C/c2cn(CN3CCN(C)CC3)c3ccccc23)cc1	93.6	21.0	11.4	110.7	-11.9	3.42*
COC(=O)[C@@H]1CCCN1C(=O)CCc1nnc(CCC2CCCCC2)o1	101.3	54.8	4.3	139.3*	-42.0	2.64
N/C(=N\OC(=O)Cc1cccc2ccccc12)c1ccccn1	106.6	109.4	-0.6	123.0	-24.9	6.14*
O=C(Nc1cccc(S(=O)(=O)N2CCCCC2)c1)c1ccc2c(=O)n3c(nc2c1)CCCCC3	83.3	-3.8	23.3	85.1	16.5	0.53
Cc1[nH]nc(N)c1N=Nc1ccc(Br)cc1	93.6	20.8	12.3	108.2	-12.1	1.12
CC(C)c1ccc(-n2cnn(-c3ncccc3[N+](=O)[O-])c2=O)cc1	104.7	140.1*	-3.9	121.7	-23.4	8.59*
CCc1ccc(C(C)NC(=O)Cn2cnc3c(=O)n(C)c(=O)n(C)c32)cc1 (stereo not given)	101.3	8.8	-1.9	102.2	-2.3	1.28
